Activity calls are given as the source filed them. No cut-off for these calls is given here.
Tests used:
[1] = biological target: T1, ATP-dependent translocase ABCB1 (Homo sapiens, UniProt P08183); assay: Inhibition of full length human ABCB1 expressed in Flp-In-293 cells assessed as potentiation of doxorubicin-induced cytotoxicity at 8 uM after 72 hrs by SRB assay relative to control; format: cell-based
HEK293 [2] = assay: Potentiation of paclitaxel-induced cytotoxicity in Flp-In-293 cells assessed as reduction in paclitaxel IC50 at 10 uM after 72 hrs by SRB assay relative to control; format: functional, Homo sapiens
HEK293 [3] = assay: Potentiation of vincristine-induced cytotoxicity in Flp-In-293 cells assessed as reduction in vincristine IC50 at 8 uM after 72 hrs by SRB assay relative to control; format: functional, Homo sapiens
[4] = biological target: T1, ATP-dependent translocase ABCB1; assay: Inhibition of full length human ABCB1 expressed in Flp-In-293 cells at 5 uM incubated for 30 mins by calcein-AM uptake assay relative to control; format: cell-based; conditions: 0.5 h
HEK293 [5] = assay: Potentiation of doxorubicin-induced cytotoxicity in Flp-In-293 cells assessed as reduction in doxorubicin IC50 at 10 uM after 72 hrs by SRB assay relative to control; format: functional, Homo sapiens
HEK293 [6] = assay: Potentiation of doxorubicin-induced cytotoxicity in Flp-In-293 cells assessed as reduction in doxorubicin IC50 at 8 uM after 72 hrs by SRB assay relative to control; format: functional, Homo sapiens
[7] = biological target: T1, ATP-dependent translocase ABCB1; assay: Inhibition of full length human ABCB1 expressed in Flp-In-293 cells assessed as potentiation of vincristine-induced cytotoxicity at 8 uM after 72 hrs by SRB assay relative to control; format: cell-based
HEK293 [8] = assay: Downregulation of ABCB1 mRNA expression in Flp-In-293 cells transfected with full length human ABCB1 at 5 uM after 72 hrs by RT-PCR analysis; format: functional, cell-based
Outline: (§1)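 ABCB1 mRNA measured after treating ABCB1/Flp-In-293 cells with test compounds for 72 hr. Data given as mean ± SE of three experiments, each in triplicate.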

[9] = biological target: T1, ATP-dependent translocase ABCB1; assay: Inhibition of full length human ABCB1 expressed in Flp-In-293 cells assessed as potentiation of paclitaxel-induced cytotoxicity at 10 uM after 72 hrs by SRB assay relative to control; format: cell-based
[10] = biological target: T1, ATP-dependent translocase ABCB1; assay: Inhibition of full length human ABCB1 expressed in Flp-In-293 cells assessed as potentiation of paclitaxel-induced cytotoxicity at 8 uM after 72 hrs by SRB assay relative to control; format: cell-based
[11] = biological target: T1, ATP-dependent translocase ABCB1; assay: Inhibition of full length human ABCB1 expressed in Flp-In-293 cells at 2.5 uM incubated for 30 mins by calcein-AM uptake assay relative to control; format: cell-based; conditions: 0.5 h
[12] = biological target: T1, ATP-dependent translocase ABCB1; assay: Inhibition of full length human ABCB1 expressed in Flp-In-293 cells assessed as potentiation of vincristine-induced cytotoxicity at 10 uM after 72 hrs by SRB assay relative to control; format: cell-based
[13] = biological target: T1, ATP-dependent translocase ABCB1; assay: Inhibition of full length human ABCB1 expressed in Flp-In-293 cells assessed as potentiation of doxorubicin-induced cytotoxicity at 10 uM after 72 hrs by SRB assay relative to control; format: cell-based
HEK293 [14] = assay: Potentiation of paclitaxel-induced cytotoxicity in Flp-In-293 cells assessed as reduction in paclitaxel IC50 at 8 uM after 72 hrs by SRB assay relative to control; format: functional, Homo sapiens
HEK293 [15] = assay: Potentiation of vincristine-induced cytotoxicity in Flp-In-293 cells assessed as reduction in vincristine IC50 at 10 uM after 72 hrs by SRB assay relative to control; format: functional, Homo sapiens
HEK293 [16] = assay: Effect on ABCB1 mRNA expression in Flp-In-293 cells at 5 uM after 72 hrs by RT-PCR analysis; format: ADME, cell-based; conditions: human, flp-in-293, 72 h; outline: as §1
[17] = Potentiation of paclitaxel-induced cytotoxicity in human HeLaS3 assessed as reduction in paclitaxel IC50 at 8 uM after 72 hrs by SRB assay relative to control; format: functional, HeLa S3
[18] = biological target: T1, ATP-dependent translocase ABCB1; assay: Inhibition of ABCB1 in human KBVIN cells assessed as potentiation of paclitaxel-induced cytotoxicity at 8 uM after 72 hrs by SRB assay relative to control; format: cell-based
[19] = biological target: T1, ATP-dependent translocase ABCB1; assay: Inhibition of ABCB1 in human KBVIN cells assessed as potentiation of vincristine-induced cytotoxicity at 8 uM after 72 hrs by SRB assay relative to control; format: cell-based
[20] = biological target: T1, ATP-dependent translocase ABCB1; assay: Inhibition of ABCB1 in human KBVIN cells assessed as potentiation of paclitaxel-induced cytotoxicity at 10 uM after 72 hrs by SRB assay relative to control; format: cell-based
[21] = Potentiation of vincristine-induced cytotoxicity in human HeLaS3 assessed as reduction in vincristine IC50 at 8 uM after 72 hrs by SRB assay relative to control; format: functional, HeLa S3
[22] = biological target: T1, ATP-dependent translocase ABCB1; assay: Inhibition of ABCB1 in human KBVIN cells assessed as potentiation of vincristine-induced cytotoxicity at 10 uM after 72 hrs by SRB assay relative to control; format: cell-based
[23] = Potentiation of vincristine-induced cytotoxicity in human HeLaS3 assessed as reduction in vincristine IC50 at 10 uM after 72 hrs by SRB assay relative to control; format: functional, HeLa S3
[24] = Potentiation of paclitaxel-induced cytotoxicity in human HeLaS3 assessed as reduction in paclitaxel IC50 at 10 uM after 72 hrs by SRB assay relative to control; format: functional, HeLa S3

T1 sequence (P08183 whole entry): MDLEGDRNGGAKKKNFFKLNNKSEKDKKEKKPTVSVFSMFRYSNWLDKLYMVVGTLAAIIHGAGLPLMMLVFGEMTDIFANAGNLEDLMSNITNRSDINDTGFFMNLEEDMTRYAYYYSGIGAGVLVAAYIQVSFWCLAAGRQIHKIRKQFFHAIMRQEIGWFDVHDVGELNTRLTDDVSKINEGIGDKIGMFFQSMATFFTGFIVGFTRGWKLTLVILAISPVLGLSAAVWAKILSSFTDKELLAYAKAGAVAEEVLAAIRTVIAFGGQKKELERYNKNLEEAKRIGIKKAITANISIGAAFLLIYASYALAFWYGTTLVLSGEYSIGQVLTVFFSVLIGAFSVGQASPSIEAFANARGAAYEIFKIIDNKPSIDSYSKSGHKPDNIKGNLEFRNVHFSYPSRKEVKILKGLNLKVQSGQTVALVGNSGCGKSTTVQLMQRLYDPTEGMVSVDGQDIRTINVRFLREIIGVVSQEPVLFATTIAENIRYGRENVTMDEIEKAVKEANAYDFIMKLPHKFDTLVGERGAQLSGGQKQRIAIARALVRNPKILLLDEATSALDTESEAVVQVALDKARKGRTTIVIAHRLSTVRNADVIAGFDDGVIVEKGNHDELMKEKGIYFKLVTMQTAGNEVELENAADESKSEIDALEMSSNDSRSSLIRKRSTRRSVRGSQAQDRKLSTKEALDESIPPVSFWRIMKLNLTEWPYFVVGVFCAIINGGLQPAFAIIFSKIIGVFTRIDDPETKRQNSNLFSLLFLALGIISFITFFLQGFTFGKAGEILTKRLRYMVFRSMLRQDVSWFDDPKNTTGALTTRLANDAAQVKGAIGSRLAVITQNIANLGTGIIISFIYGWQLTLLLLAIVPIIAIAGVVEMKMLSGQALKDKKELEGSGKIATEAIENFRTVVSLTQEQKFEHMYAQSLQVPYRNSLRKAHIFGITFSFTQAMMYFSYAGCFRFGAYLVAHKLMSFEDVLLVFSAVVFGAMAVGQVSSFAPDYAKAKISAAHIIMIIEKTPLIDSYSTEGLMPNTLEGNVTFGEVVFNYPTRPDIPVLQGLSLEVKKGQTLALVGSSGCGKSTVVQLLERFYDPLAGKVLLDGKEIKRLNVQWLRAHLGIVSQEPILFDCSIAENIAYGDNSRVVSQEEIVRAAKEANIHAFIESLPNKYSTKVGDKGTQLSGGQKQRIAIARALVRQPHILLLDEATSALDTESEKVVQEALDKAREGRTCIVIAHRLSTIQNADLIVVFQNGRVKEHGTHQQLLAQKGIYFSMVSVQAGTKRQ

## COc1ccc(-c2coc3c(c(O)cc4occ(-c5ccc(OC)c(OC)c5)c(=O)c43)c2=O)cc1OC
[1]
  fold change (FC): 1.5
HEK293 [2]
  fold change (FC): 1.3
HEK293 [3]
  fold change (FC): 7.8
[4]
  fold change (FC): 1.64
HEK293 [5]
  fold change (FC): 1.3
HEK293 [6]
  fold change (FC): 1.2
[7]
  fold change (FC): 4.1
HEK293 [8]
  Activity: Active
[9]
  fold change (FC): 9.5
[10]
  fold change (FC): 8.8
[11]
  fold change (FC): 1.45
[12]
  fold change (FC): 9.7
[13]
  fold change (FC): 1.5
HEK293 [14]
  fold change (FC): 1
HEK293 [15]
  fold change (FC): 8.2

## COc1ccc(-c2coc3c(c(O)cc4occ(-c5ccc(OC)cc5)c(=O)c43)c2=O)cc1
[1]
  fold change (FC): 1.6
HEK293 [2]
  fold change (FC): 4.2
HEK293 [3]
  fold change (FC): 6.6
[4]
  fold change (FC): 1.84
HEK293 [5]
  fold change (FC): 2.1
HEK293 [6]
  fold change (FC): 0.9
[7]
  fold change (FC): 1.4
HEK293 [16]
  Activity: Non-toxic
HEK293 [8]
  Activity: inactive
[9]
  fold change (FC): 8.2
[10]
  fold change (FC): 2.1
[11]
  fold change (FC): 1.54
[12]
  fold change (FC): 1.6
[13]
  fold change (FC): 1.7
HEK293 [14]
  fold change (FC): 2.7
HEK293 [15]
  fold change (FC): 7.1

## Cc1cccc(-c2coc3c(c(O)cc4occ(-c5cccc(C)c5)c(=O)c43)c2=O)c1
[17]
  fold change (FC): 1.1
[1]
  fold change (FC): 1.4
HEK293 [2]
  fold change (FC): 1.8
HEK293 [3]
  fold change (FC): 7.8
[4]
  fold change (FC): 2.05
HEK293 [5]
  fold change (FC): 1.6
HEK293 [6]
  fold change (FC): 1.2
[7]
  fold change (FC): 15.6
[18]
  fold change (FC): 19
[19]
  fold change (FC): 7.4
HEK293 [8]
  Activity: Active
[20]
  fold change (FC): 23.1
[9]
  fold change (FC): 16.1
[21]
  fold change (FC): 4.7
[10]
  fold change (FC): 10.8
[22]
  fold change (FC): 29.7
[11]
  fold change (FC): 1.58
[23]
  fold change (FC): 8.8
[12]
  fold change (FC): 21
[24]
  fold change (FC): 1.4
[13]
  fold change (FC): 1.6
HEK293 [14]
  fold change (FC): 1.5
HEK293 [15]
  fold change (FC): 9.1

## O=c1c(-c2ccccc2F)coc2cc3occ(-c4ccccc4F)c(=O)c3c(O)c12
[4]
  fold change (FC): 0.89
[11]
  fold change (FC): 0.92

## O=c1c(-c2ccccc2Cl)coc2c1c(O)cc1occ(-c3ccccc3Cl)c(=O)c12
[4]
  fold change (FC): 1.09
[11]
  fold change (FC): 0.98

## O=c1c(-c2cccc3ccccc23)coc2cc3occ(-c4cccc5ccccc45)c(=O)c3c(O)c12
[4]
  fold change (FC): 0.64
[11]
  fold change (FC): 0.72

Reference: ChEMBL document CHEMBL3822397, “Synthesis and bioevaluation of novel benzodipyranone derivatives as P-glycoprotein inhibitors for multidrug resistance reversal agents” (Eur J Med Chem, 2016)
